Results on one compound are retold here after paper PMC9050161 (RSC Advances, 2020).

The target of data set [1] is T1, CYP1A2 (Homo sapiens, UniProt P05177).
T1 sequence (P05177 1-516): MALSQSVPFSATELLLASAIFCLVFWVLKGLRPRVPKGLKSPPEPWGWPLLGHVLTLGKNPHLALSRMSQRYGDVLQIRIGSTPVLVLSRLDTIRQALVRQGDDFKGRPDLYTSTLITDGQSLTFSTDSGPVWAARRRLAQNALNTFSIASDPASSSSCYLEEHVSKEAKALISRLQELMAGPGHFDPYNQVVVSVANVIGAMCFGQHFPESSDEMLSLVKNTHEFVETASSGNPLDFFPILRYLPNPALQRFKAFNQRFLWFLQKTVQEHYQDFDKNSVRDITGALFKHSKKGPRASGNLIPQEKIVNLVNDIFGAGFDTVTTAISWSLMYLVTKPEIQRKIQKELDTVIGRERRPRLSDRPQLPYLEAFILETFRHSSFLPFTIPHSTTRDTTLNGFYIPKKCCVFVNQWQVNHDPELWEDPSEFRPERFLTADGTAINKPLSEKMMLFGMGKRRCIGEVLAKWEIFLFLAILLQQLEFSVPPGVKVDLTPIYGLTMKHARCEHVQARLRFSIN
The experiment in a line: Inhibition of CYP1A2. The class given is biochemical. In short, it runs like this: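 Recombinant human CYPs at 0.05 mg mL−1 protein, each with its probe substrate near Km: ethoxyresorufin 1 μM (CYP1A1), phenacetin 100 μM (CYP1A2), nifedipine 40 μM (CYP3A4, 3A5). Incubated at 37 °C without (control) or with test compound at 1, 10 and 100 μM. Supernatant analysed by UHPLC-TQD-MS; activity relative to control; triplicate.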

Data set [2] has as its target UGT1A9 (Homo sapiens, UniProt O60656). The experiment in a line: Inhibition of UGT1A9. The class given is biochemical. In short, it runs like this:
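Recombinant human UGTs screened with probe substrates: β-estradiol for UGT1A1, propofol for 1A9, and 4-methylumbelliferone for 1A3, 1A6, 1A7, 1A8, 1A10, 2B4, 2B7, 2B10, 2B15 and 2B17. Incubated at 37 °C without (control) or with test compound at 1, 10 or 100 μM. Glucuronide formation measured relative to control; triplicate.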

Data set [3] has as its system p110α. The settings on record: cited from earlier work.

Molecules are shown by their SMILES.

Sequence of UGT1A9 (O60656 26-530): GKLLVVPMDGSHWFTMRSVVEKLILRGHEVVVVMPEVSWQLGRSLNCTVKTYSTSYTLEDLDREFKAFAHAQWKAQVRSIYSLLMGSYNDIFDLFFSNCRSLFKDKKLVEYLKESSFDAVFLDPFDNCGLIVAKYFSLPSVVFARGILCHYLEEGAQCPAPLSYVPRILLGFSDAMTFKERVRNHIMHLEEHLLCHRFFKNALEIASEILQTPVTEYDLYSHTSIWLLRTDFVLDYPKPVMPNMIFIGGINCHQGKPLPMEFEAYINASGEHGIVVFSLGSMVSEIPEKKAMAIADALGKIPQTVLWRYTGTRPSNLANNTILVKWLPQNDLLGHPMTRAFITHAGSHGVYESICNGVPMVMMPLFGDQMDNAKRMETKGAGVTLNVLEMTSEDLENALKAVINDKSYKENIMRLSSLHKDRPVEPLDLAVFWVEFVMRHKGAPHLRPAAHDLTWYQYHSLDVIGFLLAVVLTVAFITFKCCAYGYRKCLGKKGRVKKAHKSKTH

As a reminder, the IC50 is the concentration that gives 50% inhibition. By Ki is commonly meant the equilibrium dissociation constant of an inhibitor or competing ligand from its target. Low values mean higher affinity, high ones lower affinity. With `Oc1cccc(-c2nc(N3CCOCC3)c3oc4ncccc4c3n2)c1` [PI-103], the IC50 in data set [1] is 0.37 ± 0.04 µM; in data set [2] it was 16.6 ± 1.29 µM; in data set [3], […]. For the same compound, the Ki in data set [1] turned out to be 0.38 ± 0.03 µM. In addition, the residual activity in data set [1] (CYP1A2, 100 μM PI-103) is given as 8.63 % of the negative control. In data set [1] (CYP1A2, phenacetin), the Type of inhibition entry is given as “Noncompetitive”.
